Assay results from ChEMBL document CHEMBL3525976, “An unusual metabolic pathway of sipoglitazar, a novel antidiabetic agent: cytochrome P450-catalyzed oxidation of sipoglitazar acyl glucuronide” (Drug Metab Dispos, 2012).

Legend:
[1] = system: Hepatocyte; assay: Drug level in cryopreserved primary human hepatocytes treated with 10 uM of [14C]Sipoglitazar after 6 hrs by LC-MS and LC-MS/MS analysis; type: ADME, cell-based
How it was run: (§1)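 Cryopreserved human hepatocytes suspended in DMEM at 3 x 10⁵ viable cells/well with 10 μmol/L [14C]sipoglitazar, 37°C, 6 h. Stopped with acetonitrile and centrifuged; supernatant run on radio-HPLC (ODS column, acetonitrile/water/TFA gradient). Metabolites expressed as % of total radioactivity. Means of duplicates.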

[2] = Drug level in human hepatic microsomes treated with 10 uM of [14C]Sipoglitazar after 6 hrs by LC-MS and LC-MS/MS analysis in presence of UDPGA; type: ADME, Liver
[3] = Drug level in human hepatic microsomes treated with 10 uM of [14C]Sipoglitazar after 6 hrs by LC-MS and LC-MS/MS analysis in presence of NADPH and UDPGA; type: ADME, Liver
[4] = Drug level in human hepatic microsomes treated with 10 uM of [14C]Sipoglitazar after 6 hrs by LC-MS and LC-MS/MS analysis in presence of NADPH; type: ADME, Liver
[5] = Drug level in human hepatic microsomes treated with 100 uM of [14C]Sipoglitazar after 4 hrs by HPLC analysis in presence of UDPGA; type: ADME, Liver
How it was run: (§2)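 Preparative glucuronidation: [14C]sipoglitazar 100 μmol/L with human liver microsomes (2 mg protein/mL) and UDPGA 5 mmol/L, 37°C, 4 h. Supernatant concentrated under nitrogen, then separated by radio-HPLC on ODS columns at 40°C or 4°C with acetonitrile/water/TFA gradient to resolve the glucuronide isomers.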

[6] = Drug metabolism in human hepatic microsomes assessed as formation of sipoglitazar at 10 uM after 10 mins by HPLC analysis in presence of NADPH; type: ADME, Liver, Microsome
How it was run: (§3)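 Human liver microsomes (1 mg protein/mL), 10 μmol/L [14C]glucuronide isomer, 5 mmol/L MgCl2, with or without NADPH-generating system (5 mmol/L G6P, 0.5 mmol/L β-NADP+, 1.5 U/mL G6PDH) in 50 mmol/L KPB. Incubated 37°C, 10 min. Acetonitrile quench, then radio-HPLC.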

[7] = Stability of the compound in rat bile assessed as formation of sipoglitazar at 10 uM up to 4 hrs; type: ADME, tissue-based
How it was run: (§4)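 [14C]glucuronide isomer (G1 or G2) at 10 μmol/L final, incubated at 37°C in 50 mmol/L potassium phosphate buffer (pH 7.4), acetate buffer (pH 4.4), rat bile or human plasma. Samples taken at 0, 5, 30 min and 1, 2, 4 h (G1) or 0, 1, 2, 4 h (G2). Reaction stopped with equal-volume acetonitrile and centrifuged. Supernatant analysed by radio-HPLC. Each species reported as % of total radioactivity.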

[8] = Chemical stability of the compound in potassium phosphate buffer at pH 7.4 assessed as formation of sipoglitazar at 10 uM up to 4 hrs; type: physicochemical; conditions: pH 7.4, 4 h; how it was run: as §4
[9] = system: Plasma; assay: Stability of the compound in human plasma assessed as formation of sipoglitazar at 10 uM up to 4 hrs; type: ADME, cell-free; how it was run: as §4
[10] = Chemical stability of the compound in acetate buffer at pH 4.4 at 10 uM up to 4 hrs; type: physicochemical; conditions: pH 4.4, 4 h; how it was run: as §4
[11] = Drug metabolism in human hepatic microsomes assessed as formation of 3-(3-hydroxy-1-{4-[(2-phenyl-1,3-thiazol-4-yl)methoxy]benzyl}-1H-pyrazol-4-yl)propanoic acid at 10 uM after 1 hr by LC-MS and LC-MS/MS analysis in presence of NADPH
[12] = Drug metabolism in human hepatic microsomes assessed as formation of 3-[3-ethoxy-1-(4-hydroxybenzyl)-1H-pyrazol-4-yl]propanoic acid] at 10 uM after 6 hrs by LC-MS and LC-MS/MS analysis in presence of NADPH and UDPGA; type: ADME, Liver, Microsome
[13] = Drug metabolism in human hepatic microsomes assessed as formation of 3-(3-hydroxy-1-{4-[(2-phenyl-1,3-thiazol-4-yl)methoxy]benzyl}-1H-pyrazol-4-yl)propanoic acid at 10 uM after 30 mins by LC-MS and LC-MS/MS analysis in presence of gemfibrozil, NADPH and UDPGA; type: ADME, Liver, Microsome; conditions: 0.5 h
How it was run: (§5)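 Human liver microsomes (0.5 mg protein/mL), 10 μmol/L [14C]sipoglitazar, 5 mmol/L MgCl2, alamethicin 50 μg/mL and UDPGA 5 mmol/L, with or without NADPH-generating system. Gemfibrozil added at 0, 10, 30, 100 or 300 μmol/L final, in 50 mmol/L KPB pH 7.4. Incubated 37°C, 30 min. Acetonitrile quench, then radio-HPLC.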

[14] = Drug metabolism in human hepatic microsomes assessed as formation of alpha-2-O-acyl glucuronide conjugate of sipoglitazar at 100 uM after 4 hrs by HPLC analysis in presence of UDPGA; type: ADME, Liver, Microsome; how it was run: as §2
[15] = Drug metabolism in human hepatic microsomes assessed as formation of beta-1-O-acyl glucuronide conjugate of sipoglitazar at 100 uM after 4 hrs by HPLC analysis in presence of UDPGA; type: ADME, Liver, Microsome; how it was run: as §2
[16] = Drug metabolism in human hepatic microsomes assessed as elimination of compound at 10 uM after 30 mins by LC-MS and LC-MS/MS analysis in presence of gemfibrozil, NADPH and UDPGA; type: ADME, Liver, Microsome; conditions: 0.5 h; how it was run: as §5
[17] = Drug metabolism in cryopreserved primary human hepatocytes assessed as formation of 3-(3-hydroxy-1-{4-[(2-phenyl-1,3-thiazol-4-yl)methoxy]benzyl}-1H-pyrazol-4-yl)propanoic acid at 10 uM after 6 hrs by LC-MS and LC-MS/MS analysis; type: ADME, cell-based, Hepatocyte; how it was run: as §1
[18] = Drug metabolism in human hepatic microsomes assessed as formation of 3-[3-ethoxy-1-(4-hydroxybenzyl)-1H-pyrazol-4-yl]propanoic acid] at 10 uM after 1 hr by LC-MS and LC-MS/MS analysis in presence of NADPH
[19] = Drug metabolism in human hepatic microsomes assessed as beta-1-O-acyl glucuronide conjugate of sipoglitazar formation at 10 uM after 30 mins by LC-MS and LC-MS/MS analysis in presence of gemfibrozil and UDPGA; type: ADME, Liver, Microsome; conditions: 0.5 h; how it was run: as §5
[20] = Drug metabolism in human hepatic microsomes assessed as elimination of compound at 10 uM after 30 mins by LC-MS and LC-MS/MS analysis in presence of gemfibrozil and UDPGA; type: ADME, Liver, Microsome; conditions: 0.5 h; how it was run: as §5
[21] = Drug metabolism in human hepatic microsomes assessed as formation of 3-[3-ethoxy-1-(4-hydroxybenzyl)-1H-pyrazol-4-yl]propanoic acid] at 10 uM after 30 mins by LC-MS and LC-MS/MS analysis in presence of gemfibrozil, NADPH and UDPGA; type: ADME, Liver, Microsome; conditions: 0.5 h; how it was run: as §5
[22] = Drug metabolism in human hepatic microsomes assessed as formation of 3-(3-hydroxy-1-{4-[(2-phenyl-1,3-thiazol-4-yl)methoxy]benzyl}-1H-pyrazol-4-yl)propanoic acid at 10 uM after 6 hrs by LC-MS and LC-MS/MS analysis in presence of NADPH and UDPGA; type: ADME, Liver, Microsome
[23] = Drug metabolism in cryopreserved primary human hepatocytes assessed as formation of 3-[3-ethoxy-1-(4-hydroxybenzyl)-1H-pyrazol-4-yl]propanoic acid] at 10 uM after 6 hrs by LC-MS and LC-MS/MS analysis; type: ADME, cell-based, Hepatocyte; how it was run: as §1
[24] = Chemical stability of the compound in potassium phosphate buffer at pH 7.4 assessed as formation of alpha-2-O-acyl glucuronide conjugate of sipoglitazar at 10 uM up to 4 hrs; type: physicochemical; conditions: pH 7.4, 4 h; how it was run: as §4
[25] = biological target: T1, Cytochrome P450 2B6 (Homo sapiens, UniProt P20813); assay: Drug metabolism in […] assessed as CYP2B6-mediated formation of 3-(3-hydroxy-1-{4-[(2-phenyl-1,3-thiazol-4-yl)methoxy]benzyl}-1H-pyrazol-4-yl)propanoic acid at 10 uM after 15 mins by HPLC analysis in presence of NADPH; conditions: 0.25 h
T1 sequence (P20813 whole entry): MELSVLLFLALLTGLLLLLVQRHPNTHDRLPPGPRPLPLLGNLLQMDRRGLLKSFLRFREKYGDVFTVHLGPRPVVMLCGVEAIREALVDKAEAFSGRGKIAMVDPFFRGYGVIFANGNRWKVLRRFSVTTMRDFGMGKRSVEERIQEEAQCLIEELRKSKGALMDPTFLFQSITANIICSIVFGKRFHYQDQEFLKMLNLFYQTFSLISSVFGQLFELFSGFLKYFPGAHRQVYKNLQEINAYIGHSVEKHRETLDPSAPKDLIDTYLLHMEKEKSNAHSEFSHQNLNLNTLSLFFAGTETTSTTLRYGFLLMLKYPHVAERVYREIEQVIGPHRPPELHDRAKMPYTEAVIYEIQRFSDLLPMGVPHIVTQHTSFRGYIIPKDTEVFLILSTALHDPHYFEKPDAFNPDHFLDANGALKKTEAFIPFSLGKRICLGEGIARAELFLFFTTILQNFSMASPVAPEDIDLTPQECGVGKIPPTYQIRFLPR
How it was run: (§6)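 Recombinant CYP-expressing microsomes (80 pmol P450/mL) with 10 μmol/L [14C]glucuronide substrate, 5 mmol/L MgCl2 and NADPH-generating system (5 mmol/L glucose-6-phosphate, 0.5 mmol/L β-NADP+, 1.5 U/mL G6PDH) in 50 mmol/L KPB or Tris-HCl pH 7.4. Incubated 37°C, 15 min. Deethylated product quantified by radio-HPLC. Means of duplicates.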

[26] = Drug metabolism in human hepatic microsomes assessed as formation of 3-(3-hydroxy-1-{4-[(2-phenyl-1,3-thiazol-4-yl)methoxy]benzyl}-1H-pyrazol-4-yl)propanoic acid at 10 uM after 10 mins by HPLC analysis in presence of NADPH; type: ADME, Liver, Microsome; how it was run: as §3
[27] = system: Plasma; assay: Stability of the compound in human plasma assessed as formation of alpha-2-O-acyl glucuronide conjugate of sipoglitazar at 10 uM up to 4 hrs; type: ADME, cell-free; how it was run: as §4
[28] = Stability of the compound in rat bile assessed as formation of alpha-2-O-acyl glucuronide conjugate of sipoglitazar at 10 uM up to 4 hrs; type: ADME, tissue-based; how it was run: as §4
[29] = biological target: T2, Cytochrome P450 2C8 (Homo sapiens, UniProt P10632); assay: Drug metabolism in […] assessed as CYP2C8-mediated formation of 3-(3-hydroxy-1-{4-[(2-phenyl-1,3-thiazol-4-yl)methoxy]benzyl}-1H-pyrazol-4-yl)propanoic acid at 10 uM after 15 mins by HPLC analysis in presence of NADPH; conditions: 0.25 h; how it was run: as §6
T2 sequence (P10632 whole entry): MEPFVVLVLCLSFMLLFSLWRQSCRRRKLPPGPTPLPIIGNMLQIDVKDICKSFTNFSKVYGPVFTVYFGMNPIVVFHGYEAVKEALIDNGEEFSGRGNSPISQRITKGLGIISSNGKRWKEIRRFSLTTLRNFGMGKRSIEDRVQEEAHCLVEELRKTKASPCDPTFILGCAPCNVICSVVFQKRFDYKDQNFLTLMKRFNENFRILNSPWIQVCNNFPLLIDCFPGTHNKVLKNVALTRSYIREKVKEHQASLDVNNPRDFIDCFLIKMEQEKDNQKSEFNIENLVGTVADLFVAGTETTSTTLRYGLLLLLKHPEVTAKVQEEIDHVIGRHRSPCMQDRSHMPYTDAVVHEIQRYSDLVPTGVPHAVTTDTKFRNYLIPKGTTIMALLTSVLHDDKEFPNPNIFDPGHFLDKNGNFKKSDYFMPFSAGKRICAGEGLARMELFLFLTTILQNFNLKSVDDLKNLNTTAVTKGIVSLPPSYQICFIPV

[30] = biological target: Cytochrome P450 2E1 (Homo sapiens, UniProt P05181); assay: Drug metabolism in […] assessed as CYP2E1-mediated formation of 3-(3-hydroxy-1-{4-[(2-phenyl-1,3-thiazol-4-yl)methoxy]benzyl}-1H-pyrazol-4-yl)propanoic acid at 10 uM after 15 mins by HPLC analysis in presence of NADPH; conditions: 0.25 h; how it was run: as §6
Chain of Cytochrome P450 2E1 (P05181 whole entry): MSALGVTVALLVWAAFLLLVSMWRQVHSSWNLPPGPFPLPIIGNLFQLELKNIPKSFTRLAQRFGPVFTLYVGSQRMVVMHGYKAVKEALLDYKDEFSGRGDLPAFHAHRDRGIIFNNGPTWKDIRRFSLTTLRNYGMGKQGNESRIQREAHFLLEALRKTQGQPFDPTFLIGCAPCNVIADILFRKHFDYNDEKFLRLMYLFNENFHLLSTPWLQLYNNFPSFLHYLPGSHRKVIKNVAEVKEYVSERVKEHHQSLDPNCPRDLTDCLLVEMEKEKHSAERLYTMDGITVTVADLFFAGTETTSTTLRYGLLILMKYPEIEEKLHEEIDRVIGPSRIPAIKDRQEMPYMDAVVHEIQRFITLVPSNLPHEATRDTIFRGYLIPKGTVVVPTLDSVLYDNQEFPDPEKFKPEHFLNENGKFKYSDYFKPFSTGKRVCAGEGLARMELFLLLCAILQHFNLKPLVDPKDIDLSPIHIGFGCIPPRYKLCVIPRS

O=C(O)CCc1cn(Cc2ccc(OCc3csc(-c4ccccc4)n3)cc2)nc1O
Drug metabolism [1]: metabolite_detected
Drug metabolism [2]: metabolite_detected
Drug metabolism [3]: metabolite_detected
Drug metabolism [4]: metabolite_detected

CCOc1nn(Cc2ccc(OCc3csc(-c4ccccc4)n3)cc2)cc1CCC(=O)O[C@@H]1[C@@H](O)[C@H](O)[C@@H](C(=O)O)O[C@@H]1O
Drug metabolism [5]: metabolite_detected
Drug metabolism [6]: metabolite_detected
Stability [7]: Unstable
Stability [8]: Unstable
Stability [9]: Unstable
Stability [10]: Stable

CCOc1nn(Cc2ccc(OCc3csc(-c4ccccc4)n3)cc2)cc1CCC(=O)O [SIPOGLITAZAR]
Drug metabolism [11]: metabolite_detected
Drug metabolism [12]: metabolite_detected
Drug metabolism [13]: metabolite_not_detected
Drug metabolism [14]: metabolite_detected
Drug metabolism [15]: metabolite_detected
Drug metabolism [16]: metabolite_not_detected
Drug metabolism [17]: metabolite_detected
Drug metabolism [18]: metabolite_detected
Drug metabolism [19]: metabolite_not_detected
Drug metabolism [20]: metabolite_not_detected
Drug metabolism [21]: metabolite_not_detected
Drug metabolism [22]: metabolite_detected
Drug metabolism [23]: metabolite_detected

CCOc1nn(Cc2ccc(OCc3csc(-c4ccccc4)n3)cc2)cc1CCC(=O)O[C@@H]1O[C@H](C(=O)O)[C@@H](O)[C@H](O)[C@H]1O
Stability [24]: Unstable
Drug metabolism [5]: metabolite_detected
Drug metabolism [25]: metabolite_not_detected
Drug metabolism [6]: metabolite_detected
Drug metabolism [26]: metabolite_detected
Stability [7]: Unstable
Stability [27]: Unstable
Stability [28]: Unstable
Drug metabolism [29]: metabolite_detected
Stability [8]: Unstable
Stability [9]: Unstable
Drug metabolism [30]: metabolite_not_detected
Stability [10]: Stable

CCOc1nn(Cc2ccc(O)cc2)cc1CCC(=O)O
Drug metabolism [1]: metabolite_detected
Drug metabolism [2]: metabolite_detected
Drug metabolism [3]: metabolite_detected
Drug metabolism [4]: metabolite_detected
